Experimental data from article PMC11796557 (RSC Advances, 2025).

Key:
Assay type in all cases: cell-based
HCT116 (colon carcinoma) = assay: MTT anticancer activity; details: Homo sapiens, HCT-116, 48 h, read-out: IC50 HCT116
How it was run: (§1)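 Cells kept in DMEM with 10% FBS, 1% penicillin–streptomycin and 1% L-glutamine at 37 °C, 5% CO₂. They were seeded at 10 000 per well and attached for 24 h, then exposed to varying concentrations (from a 10 mM DMSO stock) for 48 h. MTT (5 mg mL⁻¹) was added for 4 h, formazan dissolved in DMSO, and A570 read. IC50 was calculated. DMSO served as vehicle control and cisplatin or doxorubicin as positive control. Values are mean ± SD of three independent experiments (n = 9).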

A549 (lung carcinoma) = assay: MTT anticancer activity; details: Homo sapiens, A549, 48 h, read-out: IC50 A549
How it was run: as §1

PC3 (prostate carcinoma) = assay: MTT anticancer activity; details: Homo sapiens, 48 h, read-out: IC50 PC3
How it was run: as §1

MCF-7 (breast carcinoma) = assay: MTT anticancer activity; details: Homo sapiens, MCF7, 48 h, read-out: IC50 MCF-7
How it was run: as §1

normal fibroblasts = assay: MTT cytotoxicity assay, normal fibroblasts; details: Fibroblast, 48 h, read-out: IC50 Fibroblasts
How it was run: as §1

Compound	IC50 (HCT116 (colon carcinoma))	IC50 (A549 (lung carcinoma))	IC50 (PC3 (prostate carcinoma))	IC50 (MCF-7 (breast carcinoma))	IC50 (normal fibroblasts)
O=C1CCCc2c1c(O)cc(=O)n2-c1ccccc1 [Compound 3a, 4-Hydroxy-1-phenyl-7,8-dihydroquinoline-2,5(1H,6H)-dione]	148 µM	189 µM	151 µM	189 µM	> 500 µM
COc1ccccc1-n1c2c(c(O)cc1=O)C(=O)CCC2 [Compound 3e, 4-Hydroxy-1-(2-methoxyphenyl)-7,8-dihydroquinoline-2,5(1H,6H)-dione]	29.5 µM	67 µM	45 µM	62.6 µM	> 500 µM
CC1(C)CC(=O)c2c(O)cc(=O)n(-c3ccccc3)c2C1 [Compound 3f, 4-Hydroxy-7,7-dimethyl-1-phenyl-7,8-dihydroquinoline-2,5(1H,6H)-dione]	118 µM	127 µM	95.5 µM	70.6 µM	> 500 µM
COc1ccc(-n2c3c(c(O)cc2=O)C(=O)CC(C)(C)C3)cc1 [Compound 3i, 4-Hydroxy-1-(4-methoxyphenyl)-7,7-dimethyl-7,8-dihydroquinoline-2,5(1H,6H)-dione]	33.4 µM	73 µM	34.1 µM	50.1 µM	> 500 µM
COc1cccc2c1C(=O)c1c(O)c3c(c(O)c1C2=O)C[C@@](O)(C(=O)CO)C[C@@H]3O[C@H]1C[C@H](N)[C@H](O)[C@H](C)O1 [Doxorubicin, reference compound]	5.8 µM	–	–	2.3 µM	–

The remaining compounds from weak to strong by IC50 (HCT116 (colon carcinoma)), led by results:

IC50 (HCT116 (colon carcinoma))	IC50 (A549 (lung carcinoma))	IC50 (PC3 (prostate carcinoma))	IC50 (MCF-7 (breast carcinoma))	Compound	IC50 (normal fibroblasts)
162 µM	159 µM	239 µM	213 µM	Cc1ccc(-n2c3c(c(O)cc2=O)C(=O)CCC3)cc1 [Compound 3b, 4-Hydroxy-1-(p-tolyl)-7,8-dihydroquinoline-2,5(1H,6H)-dione]	> 500 µM
139 µM	257 µM	251 µM	261 µM	O=C1CCCc2c1c(O)cc(=O)n2-c1ccc(Cl)cc1 [Compound 3c, 1-(4-Chlorophenyl)-4-hydroxy-7,8-dihydroquinoline-2,5(1H,6H)-dione]	> 500 µM
46.5 µM	98.5 µM	65.9 µM	34.2 µM	O=C1CCCc2c1c(O)cc(=O)n2-c1ccc(F)cc1 [Compound 3d, 1-(4-Fluorophenyl)-4-hydroxy-7,8-dihydroquinoline-2,5(1H,6H)-dione]	> 500 µM
38.2 µM	78.8 µM	43.6 µM	81.4 µM	COc1ccccc1-n1c2c(c(O)cc1=O)C(=O)CC(C)(C)C2 [Compound 3j, 4-Hydroxy-1-(2-methoxyphenyl)-7,7-dimethyl-7,8-dihydroquinoline-2,5(1H,6H)-dione]	> 500 µM
28.9 µM	87.9 µM	29.3 µM	32.4 µM	CC1(C)CC(=O)c2c(O)cc(=O)n(-c3ccc(F)cc3)c2C1 [Compound 3h, 1-(4-Fluorophenyl)-4-hydroxy-7,7-dimethyl-7,8-dihydroquinoline-2,5(1H,6H)-dione]	> 500 µM
18.4 µM	32.4 µM	29.1 µM	26.9 µM	CC1(C)CC(=O)c2c(O)cc(=O)n(Cc3ccccc3)c2C1 [Compound 3g, 1-Benzyl-4-hydroxy-7,7-dimethyl-7,8-dihydroquinoline-2,5(1H,6H)-dione]	> 500 µM
